Gli-Sufu antag = Gli-Sufu pathway antagonists, primary screen, luciferase luminescence, Sufu-KO-LIGHT cells, uHTS. hit rate 0.74% among 340,000. Sufu-KO-LIGHT fibroblasts, Gli luciferase reporter luminescence. inhibition, % at 5 µM;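 active means inhibition above about 55%, limit read from the data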;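 further: 0% = DMSO-treated cells and 100% = wells with medium but no cells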
UPR XBP1 act = activators of adaptive XBP1 UPR arm, primary screen, cell-based, CHO-XBP1 luciferase reporter, luminescence, uHTS; IRE1-XBP1 UPR activation; percent of tunicamycin response, DMSO as zero; activation, % at 20 µM; hit rate 0.33% among 330,000;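 active means versus positive control, 20 µM dose yields 30% or more activation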;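 further: 100% = tunicamycin at 10 µg/mL and 0% = DMSO only wells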
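assay system = CHO-XBP1 luciferase reporter cells | amount = 1000 cells/well | buffer or medium = F12 plus 10% FBS | compound dosing = single point, 20 µM final compound, 1% DMSO | incubation = 16-18 h cell attachment at 37 °C, then 6 h compound exposure | detection = Steady-Glo luminescence read | controls = tunicamycin 10 µg/mL and vehicle-only wells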
UPR CHOP act = activators of apoptotic CHOP UPR arm, primary screen, cell-based, CHO-CHOP luciferase reporter, luminescence, uHTS | UPR activation; percent of tunicamycin response over DMSO baseline | activation, % at 10 µM | hit rate 0.34% among 330,000 | AID 449763, 2010;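 active means at 10 µM dose, activation of 40% or more, normalized to positive control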;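 further: 100% = tunicamycin at 10 µg/mL and 0% = DMSO alone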
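Assay system: CHO-CHOP cells, stable luciferase reporter of PERK-eIF2a-CHOP signalling / Buffer or medium: F12 plus 10% serum / Compound dosing: one dose, 10 µM in 0.5% DMSO / Times: 6 h compound treatment, 37 °C / Technique: luciferase luminescence / Read-out: % reporter activation, DMSO baseline versus tunicamycin full activation / Benchmarks: tunicamycin and DMSO controls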
CHOP inh = inhibitors of CHOP promoter induction, primary screen, cell-based, unfolded protein response, luciferase reporter | hit rate 3.8% among 220,000 | CHO-K1 CHOP-promoter luciferase, tunicamycin-induced, 15-18 h | inhibition, % at 10 µM | AID 2732, 2010;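 active means compounds that reduced the stress-induced luciferase reporter signal by more than about 70% of percent inhibition, limit read from the data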;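 further: 0% = tunicamycin plus vehicle and 100% = wells without tunicamycin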
697 NFkB inh = inhibitors of PMA/ionomycin-induced NF-kB reporter, 697 cells, primary screen, B-cell NF-kB inhibitor project, cell-based, luminescence, uHTS. 697 B-cell NF-kB luciferase reporter, 16 h. inhibition, % at 4 µM. hit rate 0.33% among 330,000; in the data active means inhibition above about 35%
Jurkat NFkB inh = inhibitors of induced NF-kB luciferase reporter, primary screen, TCR NF-kB activation inhibitor project, cell-based, luminescence, uHTS; Jurkat, PMA/ionomycin-induced NF-kB luciferase reporter; inhibition, % at 4 µM; hit rate 0.53% among 330,000; in the data active means inhibition above about 50%
* marks the source's active call; other numbers are inactive results; nt = no result shown. The list is not random: actives were taken first. Their share in the collection is about 3.9%.

SMILES | Gli-Sufu antag | UPR XBP1 act | UPR CHOP act | CHOP inh | 697 NFkB inh | Jurkat NFkB inh
O=C(CSc1nc(-c2ccccc2)nc2c1Cc1ccccc1O2)Nc1ccc(C(=O)O)cc1 | -6 | nt | nt | 77* | nt | nt
c1ccc(-c2cc(-c3ccncc3)nc3ccc4ccccc4c23)cc1 | 10 | 2 | 2 | 89* | -13 | 5
CCOC(=O)C1(Cc2ccccc2)CCCN(C(=O)c2cnn(CC)c2)C1 (centres undefined) | -10 | -3 | 8 | nt | -80 | -50
Cc1ccc(C)c(N=Cc2cc3c(cc2[N+](=O)[O-])OCO3)c1 | -7 | 4 | 3 | 81* | -2 | -1
Cc1ccc(-c2c(C(=O)O)c3ccccc3[nH]c2=O)cc1 | 5 | -1 | -1 | nt | -11 | -2
Cc1ccc(OC(=O)COc2ccccc2C)cc1 | 12 | 3 | 1 | nt | 9 | 5
COc1ccccc1NS(=O)(=O)c1cc([N+](=O)[O-])ccc1N/N=C/c1c(C)[nH]c2ccccc12 | 4 | 3 | 0 | 84* | 8 | -7
COc1ccc(/C(O)=C/c2nc3ccc(C(=O)NCCc4cccc(C)c4)cc3[nH]c2=O)cc1OC | -6 | -5 | 0 | 73* | 11 | 9
Cc1cc(C(=O)NCC(=O)OC(C(=O)Nc2cc(C(F)(F)F)ccc2Cl)c2ccccc2)ccc1[N+](=O)[O-] (centres undefined) | 7 | -1 | 1 | 82* | 17 | 2
Cc1ccsc1C(=O)N1CCN(c2ncc(C(F)(F)F)cc2Cl)CC1 | 14 | -5 | 0 | nt | -20 | -4
COC(=O)C(C)Oc1ccc(-c2nccc(-c3cccs3)n2)cc1 (centres undefined) | -13 | 0 | 7 | 91* | -43 | 0
CC(SC1=NCCS1)C(=O)Nc1nnc(-c2ccc(F)cc2)s1 (centres undefined) | -6 | -3 | 4 | 64 | -2 | 6
O=C(Nc1ccc(-c2cn3ccccc3n2)cc1)c1ccc(Cl)cc1 | -19 | 1 | 2 | -23 | -40 | -6
N#Cc1ccc(-c2cn(-c3ccccc3)c3[n+]2CCCS3)cc1 | 10 | -1 | -2 | 0 | 6 | -13
Cc1ccc(-n2ncc3c(NCc4ccccc4)ncnc32)cc1 | 11 | 17 | 5 | 80* | -107 | -107
CCOC(=O)c1sc(NC(=O)CCCCCN2C(=O)c3cccc4cccc(c34)C2=O)nc1C | 14 | nt | nt | 72* | nt | nt
CC(=O)C1=C(O)C(=O)N(c2cc(C(C)(C)C)on2)C1c1ccc(C(C)C)cc1 (centres undefined) | -1 | 0 | 0 | 72* | -19 | -21
Cc1ccc(C(=O)/C=C/c2c[nH]c3ccccc23)cc1 | -13 | -1 | 6 | 81* | -79 | -21
CCOc1ccc(N(CC(=O)N2CCCCCC2)S(=O)(=O)c2ccc(C)cc2)cc1 | -18 | -4 | -1 | nt | 10 | -11
Cc1cc(Br)c(OCc2ccc(C(=O)N/N=C/c3ccc[nH]3)cc2)c(Br)c1 | 83* | 99* | 41* | nt | 0 | -4
Cc1cccc(C(=O)NNC(=O)c2ccc(-c3ccccc3)cc2)c1 | 2 | -1 | 3 | 51 | 10 | -8
Cc1cc(C(=O)OC(C(=O)Nc2cccc(C(F)(F)F)c2)c2ccccc2)c(C)o1 (centres undefined) | 8 | -2 | 1 | 83* | -22 | -4
CCOC(=O)C1=C(COC(=O)CCc2ccc(CC)cc2)NC(=O)NC1C (centres undefined) | -1 | 0 | 1 | nt | 20 | -4
COc1ccc(-c2c[n+]3c(n2-c2c(C)n(C)n(-c4ccccc4)c2=O)CCCCC3)cc1 | -1 | 0 | 0 | 20 | 22 | 23
Cc1ccc(-c2nnc(SCC(=O)N(C)C)nc2-c2ccc(C)cc2)cc1 | 24 | -2 | 1 | nt | -18 | 7
SMILES | Gli-Sufu antag | UPR XBP1 act | UPR CHOP act | CHOP inh | 697 NFkB inh | Jurkat NFkB inh
Cc1ccc(C)c(NC(=S)NNC(=O)c2csc3c2CCC(C)C3)c1 (centres undefined) | -14 | 1 | 0 | 90* | 1 | -5
CCCCCNc1nc(-c2ccccc2)nc(-n2ccnc2)n1 | 6 | 0 | 3 | 72* | -11 | 11
C/C(=C\c1ccc(N)cc1)c1nc2ccccc2[nH]1 | -71 | 1 | 6 | nt | -19 | -47
O=C(Cn1nnc(-c2ccc(CN3CCOCC3)cc2)n1)N(c1ccccc1)c1ccccc1 | 23 | -2 | -1 | 19 | 10 | -2
CC(=O)Nc1ccc(N2C(=O)CSC2c2ccc(F)cc2)cc1 (centres undefined) | 1 | -2 | 4 | 13 | -1 | 2
CCOc1ccc2nc(NC(=O)CC3Oc4ccccc4NC3=O)sc2c1 (centres undefined) | 3 | -2 | 0 | -6 | 15 | 3
C=C(C)COc1ccc(-c2nc(N)ncc2Oc2ccccc2OC)c(O)c1 | 3 | 4 | 1 | 93* | 8 | 0
CCc1ccc(Nc2nc(N)nc(CSc3nc4ccccc4s3)n2)cc1 | 6 | 1 | 2 | 73* | -2 | 5
Cc1ccc(Cn2ccc(NC(=O)c3cc(CC(C)C)on3)n2)cc1 | -13 | 1 | -1 | 76* | 13 | -9
COc1ccc(N2CCN(C(=O)c3ccc(CS(=O)c4cccc(C)c4)o3)CC2)cc1 (centres undefined) | 14 | -7 | 0 | nt | 1 | 24
Cc1ccc(SCC(=O)NC(=O)c2ccccc2Br)c(C)c1 | -3 | 0 | 0 | nt | 0 | 13
COc1cc2cncc(Cc3ccc(Cl)cc3)c2cc1OC | 1 | -3 | -5 | nt | -40 | 17
COc1ccc(-n2c(Cc3cccn3C)nnc2SCC(=O)Nc2ccc(Cl)cc2)cc1 | -11 | 0 | 0 | 71* | -6 | 3
CCCCOc1ccc(CNC(=S)N/N=C/c2ccc(OC)c(OC)c2)cc1 | -6 | -1 | 2 | 88* | -7 | 3
Cc1cc(NC(=O)CC2CCCC2)n(-c2nc3ccccc3[nH]2)n1 | 7 | 13 | 0 | 85* | -12 | 2
Cc1nn(C)c(C)c1NS(=O)(=O)c1ccccc1Cl | 4 | 1 | -1 | nt | 3 | 1
O=C(c1ccc(Cl)c(Cl)c1)N(Cc1ccco1)c1ccc(O)cc1 | -56 | -2 | -1 | 87* | 22 | 3
CCN1CCN(C(=O)c2cc(S(=O)(=O)N3CCCCC3)ccc2Cl)CC1 | 5 | -6 | 0 | nt | 19 | 11
O=c1cc(-c2ccccc2Cl)oc2c([N+](=O)[O-])c(O)cc(O)c12 | 6 | -5 | -1 | 76* | -67 | 6
COc1ccccc1NC(=O)Cn1c(=O)n(-c2ccccc2)c(=O)c2oc3ccccc3c21 | 7 | -3 | 3 | 81* | 1 | 5
CCN(C(=O)COC(=O)c1cccc(S(=O)(=O)N2CCOCC2)c1)C1CCS(=O)(=O)C1 (centres undefined) | -4 | -1 | 2 | nt | 17 | 8

Source: PubChem
